Bioassay records as filed in PubChem.
EBV gp42 inh – blocks Epstein-Barr virus glycoprotein 42 binding | Fluorescence polarization binding assay, mP read-out | 220,000 compounds, 0.42% hits | inhibition, % (tested at 21.74 µM) | Q1HVG2; in the data active means inhibition above about 50%
Target sequence (Q1HVG2 whole entry, looked up): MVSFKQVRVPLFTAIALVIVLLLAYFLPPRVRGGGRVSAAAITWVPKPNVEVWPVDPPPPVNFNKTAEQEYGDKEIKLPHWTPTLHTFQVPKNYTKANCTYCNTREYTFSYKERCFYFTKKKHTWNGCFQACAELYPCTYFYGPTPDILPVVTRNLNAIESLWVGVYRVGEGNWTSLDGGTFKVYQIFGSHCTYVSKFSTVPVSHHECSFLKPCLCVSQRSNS
WT yeast gro inh – growth inhibition of WT yeast, mitochondrial fusion screen | 190,000 compounds, 2.1% hits | inhibition, % at 10 µM | mitochondrial fusion phenotypic screen, WT strain | AID 1362; in the data active means inhibition above about 58%; tested in S. cerevisiae
CHOP inhibitor – inhibitors of CHOP induction in ER stress response; 220,000 compounds, 3.8% hits; CHO-K1 CHOP-promoter luciferase, tunicamycin-induced, 15-18 h; AID 2732; inhibition, % at 10 µM;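 active means compounds that reduced the stress-induced luciferase reporter signal by more than about 70% of percent inhibition, limit read from the data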;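 further: 0% = tunicamycin plus vehicle and 100% = wells without tunicamycin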
Tb MetRS inh – Trypanosoma brucei MetRS inhibition. purified T. brucei MetRS, ATP depletion, Kinase-Glo luminescence. inhibition, % at 11.9 µM. 360,000 compounds, 0.4% hits;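 active means inhibition above a per-plate cutoff of the control wells' mean inhibition plus 3 SD, cut at about 5.5% in these data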;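 further: 0% = DMSO wells median and 100% = median of wells with control inhibitor compound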
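assay system = parasite MetRS enzyme | timing = 15 min preincubation, 2 h reaction, all 25 °C | evaluation = percent inhibition relative to median high and low control wells | medium = HEPES buffer containing pyrophosphatase, BSA, spermine, DTT | compound = single dose, 11.9 µM final nominal, 0.9% final DMSO | detection = Kinase-Glo luminescence, ATP depletion format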
GRIN3A LBD mod – modulators (binders) of human NR3A ligand-binding domain; NR3A LBD differential scanning fluorimetry, Tm shift; 0% = protein alone, 100% = glycine-bound protein; Tm shift relative to glycine control, % at 25 µM; 340,000 compounds, 2.5% hits; AID 1259313;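 active means melting temperature shift of at least 10% of the positive control shift, at one fixed dose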
MPTP inh – inhibitors of mitochondrial permeability transition pore; isolated mouse mitochondria, Ca2+ swelling absorbance, 30 min; inhibition, % at 10 µM; 360,000 compounds, 1.4% hits; AID 602449;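 active means inhibition of 50% or more, scaled per plate between neutral and stimulator controls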;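 further: 0% = DMSO wells given calcium and 100% = 1 mM EGTA wells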
MPTP counter – Rhodamine 123 counter-screen of mitochondrial pore hits; shares compounds with MPTP inh; isolated mitochondria, membrane potential, Rhodamine 123 fluorescence; inhibition, % at 10 µM; 5,000 compounds, 78% hits; in the data active means inhibition above about 22%;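 further: 0% = DMSO vehicle and 100% = positive control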
MPTP abs DR – MPTP inhibition, dose response swelling confirmation | shares compounds with MPTP inh | 780 compounds, 58% hits | IC50, µM | isolated mitochondria swelling, absorbance; in the data active means IC50 below about 20 µM
MPTP counter DR – active in counter-screen for permeability transition pore inhibitors; IC50, µM; isolated mitochondria counterscreen, fluorescence read-out; shares compounds with MPTP inh; 780 compounds, 49% hits; in the data active means IC50 below about 80 µM
An asterisk follows results filed as active. A selection: hits, their analogues and other compounds. The true share with any hit is near 6.4%.

Screening c1csc(CNc2ncnc3sccc23)c1 returned WT yeast gro inh 5.0, Tb MetRS inh 0.2, GRIN3A LBD mod 1.6, MPTP inh 89.9* and MPTP counter 73.1*.
For COc1cccc(CNCC(O)COc2ccc(C(=O)c3ccccc3)cc2)c1 (stereo not given) the results were Tb MetRS inh -0.5, GRIN3A LBD mod -1.7, MPTP inh 83.8*, MPTP counter 1.4, MPTP abs DR inactive and MPTP counter DR 50.5*.
Screening Cc1ccc(NS(=O)(=O)c2ccc3c(c2)C(=O)c2ccccc2C3=O)c(C)c1 returned EBV gp42 inh -6.4, WT yeast gro inh 12.5, CHOP inhibitor 80.4*, Tb MetRS inh 0.0, GRIN3A LBD mod 4.1, MPTP inh 82.1* and MPTP counter 72.1*.
For COc1ccc(OC)c2sc(NC(=O)C3CC3)nc12 the results were EBV gp42 inh -14.6, WT yeast gro inh 10.7, CHOP inhibitor -6.4, Tb MetRS inh -0.3, GRIN3A LBD mod 0.1 and MPTP inh -0.8.
For Cc1ccc(NC(=S)Nc2ccc(OC(F)F)c(Cl)c2)cc1Cl the results were EBV gp42 inh -20.0, WT yeast gro inh 73.0*, CHOP inhibitor 90.7*, Tb MetRS inh -0.1, GRIN3A LBD mod 37.6*, MPTP inh 94.7* and MPTP counter 91.7*.
For NNC(=O)CN1C(c2cccc(Cl)c2)=Nc2ccc(Br)cc2C1c1ccccc1 (stereo not given) the results were EBV gp42 inh 14.9, WT yeast gro inh 21.2, CHOP inhibitor 56.9, Tb MetRS inh -1.3, GRIN3A LBD mod 0.6 and MPTP inh 0.0.
For O=C(/C=C/c1ccco1)Oc1cc(Br)cc(/C=N/NC(=O)c2ccccc2O)c1 the results were EBV gp42 inh -2.9, WT yeast gro inh 23.2, CHOP inhibitor 60.4, Tb MetRS inh -0.8, GRIN3A LBD mod 11.1*, MPTP inh 65.9* and MPTP counter 62.6*.
`CN(C)c1ccc(C=c2c3cc(O)ccc3n3c2cc(-c2ccccc2)[n+]3C)cc1` gave Tb MetRS inh -0.3, GRIN3A LBD mod 3.0, MPTP inh 53.4* and MPTP counter 58.9*.
Screening CN(C)c1cc(-c2cccc(C(F)(F)F)c2)oc(=O)c1Cl returned Tb MetRS inh -0.6, GRIN3A LBD mod -0.6 and MPTP inh 0.9.
`COc1ccc(CNC(=O)c2cccc3c(-c4cccc(C(N)=O)c4)coc23)cc1OC` gave Tb MetRS inh -0.1, MPTP inh 85.6* and MPTP counter 83.0*.
Screening CC1(C(=O)Nc2ccc3nc[nH]c3c2)CCN1C(=O)C1(c2ccccc2)CC1 (stereo not given) returned Tb MetRS inh 0.3 and MPTP inh 0.0.
COc1ccc(C2=NCC(CSc3nnc(-c4ccc5c(c4)OCO5)o3)S2)cc1 (stereo not given) was read as EBV gp42 inh -22.2, WT yeast gro inh 3.5, CHOP inhibitor 16.8, Tb MetRS inh -0.6, GRIN3A LBD mod -0.8, MPTP inh 58.5* and MPTP counter 80.6*.
`Cc1ccc(Cl)cc1-c1cc(C(=O)NCc2cc(C(F)(F)F)cc(C(F)(F)F)c2)[nH]n1` gave Tb MetRS inh -0.1, MPTP inh 95.7* and MPTP counter 82.7*.
For Cc1cccc(C)c1OCc1nnc(SCC(=O)Nc2nccs2)o1 the results were EBV gp42 inh -1.9, WT yeast gro inh -3.3, CHOP inhibitor 32.9, Tb MetRS inh 0.6, GRIN3A LBD mod 0.3 and MPTP inh 0.4.
Screening Cc1ccc(NC(=O)CSc2ncnc3ccccc23)cc1S(=O)(=O)N1CCCCCC1 returned EBV gp42 inh -33.6, WT yeast gro inh 13.4, CHOP inhibitor 70.1*, Tb MetRS inh -0.8, GRIN3A LBD mod -1.5, MPTP inh 62.1* and MPTP counter 81.0*.
Screening O=S(=O)(NCc1ccccc1)c1ccc(Cl)cc1 returned EBV gp42 inh -33.3, WT yeast gro inh -15.2, CHOP inhibitor -14.4, Tb MetRS inh -0.4, GRIN3A LBD mod -4.0 and MPTP inh 1.4.
O=C(CN1C(=O)c2ccccc2C1=O)Nc1ccccc1C(=O)NC1CCCCCC1 was read as EBV gp42 inh -13.5, WT yeast gro inh 13.1, CHOP inhibitor 6.0, Tb MetRS inh -0.1, GRIN3A LBD mod -4.4 and MPTP inh -1.3.
For COc1ccc(-c2cn(Cc3ccc(C(N)=O)cc3)c(-c3ccc(Cl)nc3)n2)cc1 the results were Tb MetRS inh -0.6, GRIN3A LBD mod 0.9 and MPTP inh -2.6.
For COc1cc(/C=C/C(=O)OCC(=O)N2CCN(S(=O)(=O)c3ccc(C)cc3C)CC2)ccc1OC(F)F the results were Tb MetRS inh -0.5, GRIN3A LBD mod -3.8 and MPTP inh 0.4.
Screening Fc1ccc(NC(=S)Nc2ccccc2N2CCOCC2)cc1Cl returned EBV gp42 inh 3.2, WT yeast gro inh 61.4*, CHOP inhibitor 14.8, Tb MetRS inh -0.6, GRIN3A LBD mod -2.9, MPTP inh 100.2* and MPTP counter 97.7*.
CCCC(=O)Nc1nc(C)c(-c2csc(Nc3cc(OC)ccc3OC)n2)s1 was read as EBV gp42 inh -7.0, WT yeast gro inh 49.2, CHOP inhibitor 50.9, Tb MetRS inh 0.2, GRIN3A LBD mod -0.2 and MPTP inh 0.3.
`Cc1ccc(C(=O)NCCSCc2ccc(Cl)cc2Cl)cc1[N+](=O)[O-]` gave EBV gp42 inh -17.1, WT yeast gro inh 38.5, CHOP inhibitor 21.0, Tb MetRS inh 1.7, GRIN3A LBD mod -23.3, MPTP inh 68.4* and MPTP counter 78.4*.
Screening COc1ccc(N2CCN(C(=O)COC(=O)CCS(=O)(=O)c3ccc(C)cc3)CC2)cc1 returned Tb MetRS inh -0.2, GRIN3A LBD mod -1.0 and MPTP inh -0.4.
`O=[N+]([O-])c1ccc(N=NN(CCO)CCO)cc1` gave EBV gp42 inh 4.5, WT yeast gro inh 0.9, CHOP inhibitor -1.0, Tb MetRS inh -0.2, GRIN3A LBD mod 1.8 and MPTP inh 0.2.
For Cc1oc2cc([N+](=O)[O-])c(O)c([N+](=O)[O-])c2c1C(=O)c1ccc(Cl)cc1 the results were EBV gp42 inh -6.8, CHOP inhibitor 24.8, Tb MetRS inh 1.2, GRIN3A LBD mod -3.0, MPTP inh 76.1* and MPTP counter 58.5*.
`CC1=CN2C(=N)/C(=C/c3ccc(Sc4ccc(Cl)cc4)o3)C(=O)N=C2S1` gave EBV gp42 inh -31.5, WT yeast gro inh 23.8, CHOP inhibitor 76.7*, Tb MetRS inh -1.5, GRIN3A LBD mod 9.3, MPTP inh 58.2* and MPTP counter 41.5*.
